Data as given in ChEMBL document CHEMBL3862041, “Discovery of Novel Bruton's Tyrosine Kinase (BTK) Inhibitors Bearing a N,9-Diphenyl-9H-purin-2-amine Scaffold” (ACS Med Chem Lett, 2016).
pIC50: −log10 of the molar value.

Tests used:
[1] = Antiproliferative activity against human Ramos cells after 48 hrs by CCK-8 assay; assay type: functional, cell-based
How it was run: (§1)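 Dose-response curves run at five concentrations in Ramos and Raji B-cell leukemia lines, with viability read by the CCK-8 method. IC50 is the concentration in micromolar that inhibits cell growth by 50%, taken from these curves.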

[2] = biological target: T1, Tyrosine-protein kinase JAK3 (Homo sapiens, UniProt P52333); assay: Inhibition of JAK3 (unknown origin)
T1 sequence (P52333 whole entry): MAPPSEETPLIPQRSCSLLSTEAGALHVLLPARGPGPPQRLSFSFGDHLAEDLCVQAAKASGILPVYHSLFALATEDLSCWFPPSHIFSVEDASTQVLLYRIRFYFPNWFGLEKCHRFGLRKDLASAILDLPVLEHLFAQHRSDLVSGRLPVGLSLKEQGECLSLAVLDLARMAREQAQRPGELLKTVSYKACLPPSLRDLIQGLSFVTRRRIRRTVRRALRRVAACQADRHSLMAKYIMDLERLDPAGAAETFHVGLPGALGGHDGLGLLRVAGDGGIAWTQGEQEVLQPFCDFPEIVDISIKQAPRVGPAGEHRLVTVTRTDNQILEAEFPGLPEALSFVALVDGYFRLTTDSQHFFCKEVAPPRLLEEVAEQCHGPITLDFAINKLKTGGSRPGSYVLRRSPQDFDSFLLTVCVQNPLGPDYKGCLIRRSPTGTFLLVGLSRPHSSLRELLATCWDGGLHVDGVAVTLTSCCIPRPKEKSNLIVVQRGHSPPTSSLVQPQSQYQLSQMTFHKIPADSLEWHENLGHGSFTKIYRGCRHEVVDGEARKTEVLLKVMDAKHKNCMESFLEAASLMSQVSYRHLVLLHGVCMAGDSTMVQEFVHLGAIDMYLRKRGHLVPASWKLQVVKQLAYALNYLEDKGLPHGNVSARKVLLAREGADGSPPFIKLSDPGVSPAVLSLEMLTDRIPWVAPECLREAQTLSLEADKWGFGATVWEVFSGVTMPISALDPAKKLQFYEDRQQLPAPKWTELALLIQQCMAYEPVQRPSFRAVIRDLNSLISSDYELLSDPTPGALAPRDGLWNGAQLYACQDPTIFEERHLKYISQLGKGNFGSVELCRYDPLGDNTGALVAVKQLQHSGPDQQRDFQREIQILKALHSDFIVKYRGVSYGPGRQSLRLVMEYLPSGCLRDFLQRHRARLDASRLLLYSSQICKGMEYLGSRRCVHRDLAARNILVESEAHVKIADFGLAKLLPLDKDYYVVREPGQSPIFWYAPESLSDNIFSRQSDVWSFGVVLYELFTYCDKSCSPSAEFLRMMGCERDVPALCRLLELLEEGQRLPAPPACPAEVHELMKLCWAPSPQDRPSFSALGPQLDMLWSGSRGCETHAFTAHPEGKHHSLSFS

[3] = biological target: Tyrosine-protein kinase BTK (Homo sapiens, UniProt Q06187); assay: Inhibition of recombinant human N-terminal His-tagged BTK expressed in baculovirus infected sf9 cells using poly(4:1 Glu,Tyr) as substrate by ADP-Glo kinase assay
Chain of Tyrosine-protein kinase BTK (Q06187 whole entry): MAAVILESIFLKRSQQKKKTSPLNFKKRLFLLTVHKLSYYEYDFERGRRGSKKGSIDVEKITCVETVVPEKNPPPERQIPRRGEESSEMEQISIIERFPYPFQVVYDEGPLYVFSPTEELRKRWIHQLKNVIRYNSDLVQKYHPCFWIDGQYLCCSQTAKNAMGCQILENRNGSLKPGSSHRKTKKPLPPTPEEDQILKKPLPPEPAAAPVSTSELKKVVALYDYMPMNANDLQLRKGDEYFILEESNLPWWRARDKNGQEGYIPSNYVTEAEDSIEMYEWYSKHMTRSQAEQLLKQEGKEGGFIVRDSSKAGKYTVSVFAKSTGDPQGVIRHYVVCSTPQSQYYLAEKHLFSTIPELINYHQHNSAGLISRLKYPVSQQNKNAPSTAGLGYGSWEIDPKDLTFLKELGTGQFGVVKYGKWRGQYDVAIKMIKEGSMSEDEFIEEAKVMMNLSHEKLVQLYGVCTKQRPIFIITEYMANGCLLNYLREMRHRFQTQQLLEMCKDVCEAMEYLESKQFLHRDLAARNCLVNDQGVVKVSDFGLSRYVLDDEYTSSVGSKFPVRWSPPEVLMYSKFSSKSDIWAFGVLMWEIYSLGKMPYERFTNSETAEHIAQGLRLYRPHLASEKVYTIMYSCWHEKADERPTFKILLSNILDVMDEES

[4] = Antiproliferative activity against human Raji cells after 48 hrs by CCK-8 assay; assay type: functional, cell-based; how it was run: as §1
[5] = test system: Ramos; assay: Induction of apoptosis in human Ramos cells assessed as viable cells at 10 uM after 48 hrs by annexin V-FITC/propidium iodide staining based flow cytometry relative to control; assay type: functional; settings: for viability at 10 µM: Homo sapiens, Ramos, 48 h, read-out: Activity
How it was run: (§2)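 Ramos cells exposed for 48 h to the indicated compound concentrations. Cells then stained with annexin V/FITC and analysed by flow cytometry for apoptosis.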

[6] = Cell cycle arrest in human Ramos cells assessed as accumulation at G0/G1 phase at 10 uM by propidium iodide staining based flow cytometry (reference value: 56.19%); assay type: functional
How it was run: (§3)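 Ramos cells treated, then cell-cycle phase distribution (G0/G1, S, G2/M) measured by flow cytometry. Three separate experiments, expressed as mean±standard deviation.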

[7] = test system: Ramos; assay: Induction of apoptosis in human Ramos cells assessed as necrotic cells at 10 uM after 48 hrs by annexin V/FITC propidium iodide staining based flow cytometry relative to control; assay type: functional; how it was run: as §2
[8] = Cell cycle arrest in human Ramos cells assessed as accumulation at G2/M phase at 10 uM by propidium iodide staining based flow cytometry (reference value: 1.58%); assay type: functional; how it was run: as §3
[9] = test system: Ramos; assay: Induction of apoptosis in human Ramos cells assessed as early apoptotic cells at 10 uM after 48 hrs by annexin V/FITC propidium iodide staining based flow cytometry relative to control; assay type: functional; how it was run: as §2
[10] = Cell cycle arrest in human Ramos cells assessed as accumulation at S phase at 10 uM by propidium iodide staining based flow cytometry (reference value: 42.23%); assay type: functional; how it was run: as §3
[11] = test system: Ramos; assay: Induction of apoptosis in human Ramos cells assessed as late apoptotic cells at 10 uM after 48 hrs by annexin V/FITC propidium iodide staining based flow cytometry relative to control; assay type: functional; how it was run: as §2

In the case of `C=CC(=O)Nc1cccc(-n2cnc3cnc(Nc4ccc(N5CCOCC5)cc4)nc32)c1`, the pIC50 [1] was 4.95, the pIC50 [2] was < 7.00 and the pIC50 [3] was 7.82. The pIC50 [4] was 4.93.
With `C=CC(=O)Nc1cccc(-n2cnc3cnc(Nc4ccc(N5CCN(CC)CC5)cc4OC)nc32)c1` the pIC50 [1] was < 4.40, the pIC50 [2] was < 7.00 and the pIC50 [3] was < 7.00. The pIC50 [4] was < 4.40.
For `C=CC(=O)Nc1cccc(-n2cnc3cnc(Nc4ccc(N5CCN(S(C)(=O)=O)CC5)cc4OC)nc32)c1`, the pIC50 [1] was 4.41, the pIC50 [2] was < 7.00 and the pIC50 [3] was < 7.00. It also gave a pIC50 [4] of 4.66.
With `C=CC(=O)Nc1cccc(-n2cnc3cnc(Nc4ccc(N5CCN(CC)CC5)cc4)nc32)c1` the pIC50 [1] was 4.92, the pIC50 [2] was 7.17 and the pIC50 [3] was 9.30. It also gave a pIC50 [4] of 4.71.
With `C=CC(=O)Nc1cccc(-n2cnc3cnc(Nc4ccc(N5CCN(S(C)(=O)=O)CC5)cc4)nc32)c1` the pIC50 [1] was < 4.40, the pIC50 [2] was 7.15 and the pIC50 [3] was 7.77. For the same compound, the pIC50 [4] was < 4.40.
In the case of `C=CC(=O)N1CCC[C@@H](n2nc(-c3ccc(Oc4ccccc4)cc3)c3c(N)ncnc32)C1` [IBRUTINIB], the pIC50 [1] was 5.09, the Activity [5] was 62% and the Activity [6] was 46.4%. It also gave an Activity [7] of 0.1%, an Activity [8] of 0.15% and a pIC50 [4] of 4.82. The Activity [9] was 37% and the Activity [10] was 53.5%.
In the case of `C=CC(=O)Nc1cccc(-n2c(=O)[nH]c3cnc(Nc4ccc(N5CCOCC5)cc4OC)nc32)c1`, the pIC50 [1] was 4.41, the pIC50 [2] was < 7.00 and the pIC50 [3] was < 7.00. The pIC50 [4] was < 4.40.
For `C=CC(=O)Nc1cccc(-n2cnc3cnc(Nc4ccc(N5CCN(C(C)=O)C(C)C5)cc4)nc32)c1` (stereo unspecified), the pIC50 [1] was < 4.40, the pIC50 [2] was 7.21 and the pIC50 [3] was 9.30. It also gave a pIC50 [4] of 4.62.
In the case of `C=CC(=O)Nc1cccc(-n2c(=O)[nH]c3cnc(Nc4ccc(N5CCN(CC)CC5)cc4)nc32)c1`, the pIC50 [1] was 4.45, the pIC50 [2] was < 7.00 and the pIC50 [3] was < 7.00. It also gave a pIC50 [4] of 4.92.
`C=CC(=O)Nc1cccc(Nc2nc(Nc3ccc(OCCOC)cc3)ncc2F)c1` [SPEBRUTINIB] showed a pIC50 [1] of 4.82, a viability at 10 µM [5] of 54.2% and an Activity [11] of 20.4%. The Activity [6] was 31%, the Activity [7] was 4.3% and the Activity [8] was 20.9%. The pIC50 [4] was 4.60, the Activity [9] was 21.1% and the Activity [10] was 47.9%.
`C=CC(=O)Nc1cccc(-n2cnc3cnc(Nc4ccc(N5CCN(C)CC5)cc4)nc32)c1` showed a pIC50 [1] of 5.09, a pIC50 [2] of 7.17 and a pIC50 [3] of 7.99. The pIC50 [4] was 5.12.
With `C=CC(=O)Nc1cccc(-n2cnc3cnc(Nc4ccc(OC)cc4)nc32)c1` the pIC50 [1] was < 4.40, the pIC50 [2] was 7.17 and the pIC50 [3] was 7.01. It also gave a pIC50 [4] of 4.51.
In the case of `C=CC(=O)Nc1cccc(-n2cnc3cnc(Nc4ccc(N5CCN(S(C)(=O)=O)C(C)C5)cc4)nc32)c1` (stereo unspecified), the pIC50 [1] was < 4.40, the pIC50 [2] was 7.08 and the pIC50 [3] was 7.88. The pIC50 [4] was 4.50.
With `C=CC(=O)Nc1cccc(-n2cnc3cnc(Nc4ccc(OCCCN5CCOCC5)cc4)nc32)c1` the pIC50 [1] was 5.11, the viability at 10 µM [5] was 44.9% and the Activity [11] was 10.9%. For the same compound, the pIC50 [2] was 7.14, the pIC50 [3] was 9.40 and the Activity [6] was 41%. It also gave an Activity [7] of 2.2%, an Activity [8] of 6.61% and a pIC50 [4] of 4.90. It also gave an Activity [9] of 41.9% and an Activity [10] of 52.4%.
For `C=CC(=O)Nc1cccc(-n2cnc3cnc(Nc4ccc(N5CCN(C)CC5)cc4OC)nc32)c1`, the pIC50 [1] was 4.88, the pIC50 [2] was < 7.00 and the pIC50 [3] was < 7.00. The pIC50 [4] was 4.86.
